How the values were obtained:
[1] = biological target: T1, Neuropeptide Y receptor type 5 (Homo sapiens, UniProt Q15761); test: Displacement of [125I]PYY from human recombinant neuropeptide Y5 receptor expressed in thymidine kinase-deficient mouse LM cells; type: cell-based
T1 sequence (Q15761 whole entry): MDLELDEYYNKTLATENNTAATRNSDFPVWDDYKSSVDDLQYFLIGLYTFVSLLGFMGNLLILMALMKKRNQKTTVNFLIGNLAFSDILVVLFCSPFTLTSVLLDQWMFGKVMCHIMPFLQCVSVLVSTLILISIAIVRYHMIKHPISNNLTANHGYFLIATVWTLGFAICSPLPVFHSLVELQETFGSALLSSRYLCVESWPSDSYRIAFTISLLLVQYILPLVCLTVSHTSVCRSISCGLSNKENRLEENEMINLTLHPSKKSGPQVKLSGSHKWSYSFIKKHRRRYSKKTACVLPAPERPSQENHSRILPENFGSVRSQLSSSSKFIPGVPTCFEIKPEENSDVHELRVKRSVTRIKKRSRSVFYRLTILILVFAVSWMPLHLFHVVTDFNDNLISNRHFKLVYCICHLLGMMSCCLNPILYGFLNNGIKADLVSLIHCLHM
How it was run: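 [125I]PYY displacement in membranes of LMtk- cells expressing recombinant human Y5 receptor; IC50 determined.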

[2] = Plasma concentration in Sprague-Dawley rat at 10 mg/kg, po after 2 hrs; type: ADME, organism-based; design: dose 10 mg/kg, route oral
How it was run: (§1)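 Rats dosed orally at 10 mg/kg; plasma, brain (nmol/g) and CSF levels measured 2 h post-dose. Brain-to-plasma and CSF-to-brain ratios were calculated from these levels.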

Brain = test: Drug level in Sprague-Dawley rat brain at 10 mg/kg, po after 2 hrs; type: ADME, organism-based; design: dose 10 mg/kg, route oral; conditions: in vivo; how it was run: as §1
[3] = Drug level in Sprague-Dawley rat cerebrospinal fluid at 10 mg/kg, po after 2 hrs; type: ADME, organism-based; design: dose 10 mg/kg, route oral; conditions: read-out: Drug uptake; how it was run: as §1
[4] = Ratio of drug level in brain to plasma of Sprague-Dawley rat at 10 mg/kg, po after 2 hrs; type: ADME, organism-based; design: dose 10 mg/kg, route oral; conditions: read-out: BPR; how it was run: as §1
[5] = Ratio of drug level in cerebrospinal fluid to brain of Sprague-Dawley rat at 10 mg/kg, po after 2 hrs; type: ADME, organism-based, CSF/Brain; design: dose 10 mg/kg, route oral; conditions: in vivo; how it was run: as §1
[6] = biological target: T1, Neuropeptide Y receptor type 5; test: Antagonist activity at human recombinant neuropeptide Y5 receptor expressed in thymidine kinase-deficient mouse LM cells assessed as inhibition of neuropeptide-induced increase in intracellular calcium level; type: functional, cell-based
[7] = biological target: T2, Neuropeptide Y receptor type 1 (Homo sapiens) (UniProt P25929); test: Binding affinity to human neuropeptide Y1 receptor
T2 sequence (whole entry): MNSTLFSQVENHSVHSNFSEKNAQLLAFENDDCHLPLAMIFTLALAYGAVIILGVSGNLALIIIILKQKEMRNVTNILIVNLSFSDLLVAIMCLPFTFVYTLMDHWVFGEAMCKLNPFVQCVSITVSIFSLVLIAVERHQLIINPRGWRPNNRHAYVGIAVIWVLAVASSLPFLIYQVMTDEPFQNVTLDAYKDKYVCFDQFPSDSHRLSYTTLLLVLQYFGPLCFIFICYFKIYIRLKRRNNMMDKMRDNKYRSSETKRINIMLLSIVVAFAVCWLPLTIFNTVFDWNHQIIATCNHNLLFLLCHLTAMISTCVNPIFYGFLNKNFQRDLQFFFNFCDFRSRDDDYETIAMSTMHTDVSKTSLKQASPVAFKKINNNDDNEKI

[8] = biological target: T3, Neuropeptide Y receptor type 2 (Homo sapiens) (UniProt P49146); test: Binding affinity to human neuropeptide Y2 receptor
T3 sequence (whole entry): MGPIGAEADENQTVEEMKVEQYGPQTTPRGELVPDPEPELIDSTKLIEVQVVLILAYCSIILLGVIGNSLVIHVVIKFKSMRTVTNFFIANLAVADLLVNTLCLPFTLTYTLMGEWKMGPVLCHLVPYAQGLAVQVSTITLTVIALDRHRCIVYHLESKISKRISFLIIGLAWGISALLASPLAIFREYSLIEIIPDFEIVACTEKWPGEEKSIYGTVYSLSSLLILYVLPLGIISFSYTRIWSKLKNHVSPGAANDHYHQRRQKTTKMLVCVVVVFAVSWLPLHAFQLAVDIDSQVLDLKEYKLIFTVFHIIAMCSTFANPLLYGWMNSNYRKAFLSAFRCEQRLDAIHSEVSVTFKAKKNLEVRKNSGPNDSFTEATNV

[9] = biological target: Neuropeptide Y receptor type 4 (Homo sapiens) (UniProt P50391); test: Binding affinity to human neuropeptide Y4 receptor
Rattus norvegicus [10] = test: Inhibition of D-Trp34NPY-induced food intake in Sprague-Dawley rat at 3 mg/kg, po administered 2 hrs before D-Trp34NPY challenge measured for 2 hrs; type: functional; design: scale not given: the % may be the effect or the level left
How it was run: (§2)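 Oral dosing 2 h before third-ventricle injection of D-Trp34NPY, with artificial CSF as vehicle control. Cumulative food intake was recorded over the following 2 h. Data are mean ± SEM, n = 7–8, with P < 0.05 versus the agonist-only group.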

Rattus norvegicus [11] = test: Inhibition of D-Trp34NPY-induced food intake in Sprague-Dawley rat at 10 mg/kg, po administered 2 hrs before D-Trp34NPY challenge measured for 2 hrs; type: functional; design: scale not given: the % may be the effect or the level left; how it was run: as §2
Rattus norvegicus [12] = test: Inhibition of D-Trp34NPY-induced food intake in Sprague-Dawley rat at 30 mg/kg, po administered 2 hrs before D-Trp34NPY challenge measured for 2 hrs; type: functional; design: scale not given: the % may be the effect or the level left; how it was run: as §2

Chain of Neuropeptide Y receptor type 4 (Homo sapiens) (P50391 whole entry): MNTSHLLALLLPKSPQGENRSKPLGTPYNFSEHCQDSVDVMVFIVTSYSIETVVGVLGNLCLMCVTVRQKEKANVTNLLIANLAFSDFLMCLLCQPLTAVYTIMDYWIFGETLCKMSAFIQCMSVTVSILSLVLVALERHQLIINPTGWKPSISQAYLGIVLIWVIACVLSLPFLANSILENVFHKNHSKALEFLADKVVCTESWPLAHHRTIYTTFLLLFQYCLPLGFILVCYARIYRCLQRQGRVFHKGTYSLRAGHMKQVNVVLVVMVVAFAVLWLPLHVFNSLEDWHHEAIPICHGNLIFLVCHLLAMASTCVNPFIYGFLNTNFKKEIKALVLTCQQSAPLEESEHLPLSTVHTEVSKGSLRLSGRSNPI

Structure (SMILES)	IC50 [1]	also measured
Fc1ccc(C2(c3ccc(F)cc3)CNC(c3cccnn3)=N2)cc1	560 nM	–
Fc1ccc(C2(c3ccc(F)cc3)CNC(c3cccc(F)c3)=N2)cc1	10 nM	–
Fc1ccc(C2(c3ccc(F)cc3)CNC(c3cncnc3)=N2)cc1	47 nM	–
CC(=O)c1cccc(C2=NC(c3ccc(F)cc3)(c3ccc(F)cc3)CN2)c1	44 nM	–
Fc1ccc(C2(c3ccc(F)cc3)CNC(c3ccccc3Cl)=N2)cc1	630 nM	–
N#Cc1ccnc(C2=NC(c3ccc(F)cc3)(c3ccc(F)cc3)CN2)c1	2 nM	concentration at 2 h [2]: 1300 nM; Drug uptake (Brain): 6.4 nmol/g; concentration at 2 h [3]: 25 nM; Kp at 2 h [4]: 4.9; Ratio [5]: 0.004
Fc1ccc(C2(c3ccc(F)cc3)CNC(c3cccc(Br)c3)=N2)cc1	4.8 nM	–
O=c1cccc(C2=NC(c3ccc(F)cc3)(c3ccc(F)cc3)CN2)[nH]1	8.1 nM	–
Fc1ccc(C2(c3ccc(F)cc3)CNC(c3ccsc3)=N2)cc1	93 nM	–
COC(=O)c1cccc(C2=NC(c3ccc(F)cc3)(c3ccc(F)cc3)CN2)c1	270 nM	–
N#Cc1cc(C2=NC(c3ccc(F)cc3)(c3ccc(F)cc3)CN2)ccn1	4.8 nM	–
N#Cc1cccc(C2=NC(c3ccc(F)cc3)(c3ccc(F)cc3)CN2)c1	2.7 nM	concentration at 2 h [2]: 1400 nM; Drug uptake (Brain): 8.1 nmol/g; concentration at 2 h [3]: 27 nM; Kp at 2 h [4]: 5.8; Ratio [5]: 0.003
Fc1ccc(C2(c3ccc(F)cc3)CNC(c3ccccc3)=N2)cc1	32 nM	–
CN(C)c1cccc(C2=NC(c3ccc(F)cc3)(c3ccc(F)cc3)CN2)c1	> 1000 nM	–
CS(=O)(=O)c1cccc(C2=NC(c3ccc(F)cc3)(c3ccc(F)cc3)CN2)c1	9.2 nM	–
O=[N+]([O-])c1cccc(C2=NC(c3ccc(F)cc3)(c3ccc(F)cc3)CN2)c1	4.3 nM	–
OCc1cccc(C2=NC(c3ccc(F)cc3)(c3ccc(F)cc3)CN2)c1	59 nM	–

Structure (SMILES)	IC50 [1]	also measured
Nc1cccc(C2=NC(c3ccc(F)cc3)(c3ccc(F)cc3)CN2)c1	300 nM	–
Cc1cccc(C2=NC(c3ccc(F)cc3)(c3ccc(F)cc3)CN2)c1	30 nM	–
Fc1ccc(C2(c3ccc(F)cc3)CNC(c3cccc(Cl)c3)=N2)cc1	5.4 nM	–
Fc1ccc(C2(c3ccc(F)cc3)CNC(c3ccccn3)=N2)cc1	160 nM	–
Fc1ccc(C2(c3ccc(F)cc3)CNC(c3cnccn3)=N2)cc1	4.3 nM	concentration at 2 h [2]: 1200 nM; Drug uptake (Brain): 5.9 nmol/g; concentration at 2 h [3]: 64 nM; Kp at 2 h [4]: 4.9; Ratio [5]: 0.01; IC50 [6]: 2.4 nM; Activity [7]: > 10 µM; Activity [8]: > 10 µM; Activity [9]: > 10 µM; Activity (Rattus norvegicus [10]): 20%; Activity (Rattus norvegicus [11]): 42%; Activity (Rattus norvegicus [12]): 60%
O=Cc1cccc(C2=NC(c3ccc(F)cc3)(c3ccc(F)cc3)CN2)c1	8.7 nM	–
N#Cc1cccc(C2=NC(c3ccc(F)cc3)(c3ccc(F)cc3)CN2)n1	39 nM	–
c1ccc(C2=NC(c3ccccc3)(c3ccccc3)CN2)cc1	54 nM	–
COc1cccc(C2=NC(c3ccc(F)cc3)(c3ccc(F)cc3)CN2)c1	51 nM	–
Fc1ccc(C2(c3ccc(F)cc3)CNC(c3ccncc3)=N2)cc1	160 nM	–
Fc1ccc(C2(c3ccc(F)cc3)CNC(c3cccc(C(F)(F)F)c3)=N2)cc1	6.2 nM	–
Fc1ccc(C2(c3ccc(F)cc3)CNC(c3cccnc3)=N2)cc1	7.2 nM	–
N#Cc1cncc(C2=NC(c3ccc(F)cc3)(c3ccc(F)cc3)CN2)c1	17 nM	–
Fc1ccc(C2(c3ccc(F)cc3)CNC(c3ccc(C(F)(F)F)cc3)=N2)cc1	160 nM	–
Fc1ccc(C2(c3ccc(F)cc3)CNC(c3ncccn3)=N2)cc1	350 nM	–
Fc1ccc(C2(c3ccc(F)cc3)CNC(c3cccs3)=N2)cc1	54 nM	–
Fc1ccc(C2(c3ccc(F)cc3)CNC(c3ccc(Cl)cc3)=N2)cc1	130 nM	–

From ChEMBL document CHEMBL1153312, “Discovery of substituted 2,4,4-triarylimidazoline derivatives as potent and selective neuropeptide Y Y5 receptor antagonists” (Bioorg Med Chem Lett, 2009)
